Test results: publication PMC5774851 (Journal of medicinal chemistry, 2016)

Experiments:
[1] = In situ AFM measurement of L-cystine crystal step velocities; conditions: aqueous 2 mM L-cystine; for V/V0 normalized step velocity @ 15 μM: 15 μM inhibitor; for V/V0 normalized step velocity @ 30 μM: 30 μM inhibitor; for V/V0 normalized step velocity @ 45 μM: 45 μM inhibitor
[2] = Chemical stability in pH 7.4 phosphate buffered saline at 37 °C by LC-MS; format: physicochemical
In short: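 Test compound incubated in pH 7.4 phosphate-buffered saline at 37 °C. Loss of parent compound followed over time by LC-MS, and half-life taken from its disappearance.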

[3] = test system: Slc3a1 knockout male mice; conditions: knockout mouse model of cystinuria, previous study; cited from earlier work
[4] = L-cystine diamides in mouse urine after oral dosing; format: in vivo; conditions: mice, daily gavage 29.3 μmol/kg, micromolar concentrations in urine
[5] = test system: Slc3a1 knockout male mice; assay: In vivo activity in genetic mouse model of cystinuria; conditions: 29.3 μmol/kg daily gavage for 4 weeks
In short: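 Male Slc3a1 knockout mice in groups of six or seven received test compound at 29.3 μmol/kg by daily oral gavage for 4 weeks. Seven controls got water only. Read-out was the fraction of mice in each group that formed stones.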

[6] = cited from earlier work

half-life [2] | Oral bioavailability (found in urine after oral dosing) [4] | Concentration of L-cystine in the supernatant in the absence of inhibitor (Fluorescence assay; water, 25 °C, 72 h) | SMILES | V/V0 normalized step velocity @ 15 μM [1] | V/V0 normalized step velocity @ 30 μM [1] | V/V0 normalized step velocity @ 45 μM [1] | Ratio (improvement in potency over the control CDME) (Fluorescence assay; EC2x ratio vs CDME) | Effect on stone size and stone burden [3] | Effect on the number of mice that formed stones [3] | Effectiveness in preventing stone formation [5] | Reported equilibrium concentration of L-cystine [6]
~0.113 days |  |  | COC(=O)[C@@H](N)CSSC[C@H](N)C(=O)OC [CDME, L-cystine dimethyl ester, reference compound] | 0.4–0.65 | 0.27–0.54 | 0.21–0.48 | 1.0 | effective in reducing stone size and stone burden | no effect |  | 
19.8 days | orally bioavailable |  | Cl.Cl.N[C@@H](CSSC[C@H](N)C(=O)N1CCOCC1)C(=O)N1CCOCC1 [Compound 1a, L-Cystine bismorpholide] | 0.44–0.65 | 0.34–0.58 | 0.29–0.53 |  |  |  | ineffective | 
46.2 days | orally bioavailable |  | CN1CCN(C(=O)[C@@H](N)CSSC[C@H](N)C(=O)N2CCN(C)CC2)CC1.Cl.Cl.Cl.Cl [Compound 1b, L-cystine bis(N′-methylpiperazide)] | 0.52–0.66 | 0.32–0.50 | 0.30–0.40 |  |  |  | effective | 
 |  | approximately 1 mM | N[C@@H](CSSC[C@H](N)C(=O)O)C(=O)O [L-cystine] |  |  |  |  |  |  |  | 0.7 mM
